From ChEMBL document CHEMBL3244388, “Synthesis and antihypertensive activity of 2-benzamido-1,2,3,4,6,7,12,12b-octahydroindolo[2,3-a]quinolizines” (J Med Chem, 1979) come the findings set out here.

In data set [1] the test system is Rattus norvegicus. In words: Antihypertensive activity in spontaneous hypertensive rat assessed as change in systolic blood pressure at 25 mg/kg, po administered […] measured 2 hrs post last dose on day 3 by tail-cuff method relative to vehicle-treated control. It counts as functional, Artery. In a few lines:
(§1)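 Spontaneously hypertensive rats, pre-trained for 2 weeks; animals with baseline below 175 mmHg excluded. Oral dosing at 0 h on days 1, 2 and 3, six rats per group. After warming (20 min, 40 °C), systolic pressure was read by tail-cuff with microphone, 3–5 readings averaged. Readings at 0 h on days 1 and 3 and 2 h post-dose on day 3 were compared with 0-h controls by paired t test; a drop over 15 mmHg counted as active.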

In data set [2] the test system is Rattus norvegicus. In words: Antihypertensive activity in spontaneous hypertensive rat assessed as change in systolic blood pressure at 50 mg/kg, po […] measured 2 hrs post last dose on day 3 by tail-cuff method relative to vehicle-treated control. It counts as functional, Artery. In a few lines:
as §1

The species entered for data set [3] is Felis catus. Kind of data set: Inhibition of cat spleen alpha-adrenergic receptor. It counts as tissue-based.
The test system of data set [4] is Canis familiaris. Kind of data set: Inhibition of alpha-adrenergic receptor in iv dosed dog. It counts as functional, organism-based. As to conditions: Canis lupus familiaris.
The subject of data set [5] is Rattus norvegicus. In words: Antihypertensive activity in spontaneous hypertensive rat assessed as change in systolic blood pressure at 15 mg/kg, po […] measured 2 hrs post last dose on day 3 by tail-cuff method relative to vehicle-treated control. The format is functional, Artery. In a few lines: as §1
Data set [6] concerns Rattus norvegicus. In words: Toxicity in spontaneous hypertensive rat assessed as mortality at 50 mg/kg, po administered on […] measured 2 hrs post last dose on day 3. It counts as organism-based. Details: dose 50 mg/kg, route oral. As to conditions: in vivo. Summed up:
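Genetically spontaneously hypertensive rats, each trained for 2 weeks to set baseline; animals below 175 mmHg were excluded. Groups of six were dosed orally at 0 h on days 1, 2 and 3. Systolic pressure was read by indirect tail-cuff after 20 min conditioning at 40 °C, 3–5 readings averaged, at 0 h on days 1 and 3 and 2 h post-dose on day 3.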

The test system of data set [7] is Rattus norvegicus. In words: Antihypertensive activity in spontaneous hypertensive rat assessed as change in systolic blood pressure at 10 mg/kg, po […] measured 2 hrs post last dose on day 3 by tail-cuff method […]. The format is functional, Artery. In a few lines:
as §1

In data set [8] the test system is Rattus norvegicus. Kind of data set: Antihypertensive activity in spontaneous hypertensive rat assessed as change in systolic blood pressure at 5 mg/kg, po administered […] measured 2 hrs post last dose on day 3 by tail-cuff method relative to vehicle-treated control. It counts as functional, Artery. In a few lines:
as §1

The source made the active and inactive calls. The rule behind the calls is not given here.

With `CCn1c2c(c3ccccc31)CCN1CCC(N(C)C(=O)c3ccccc3)C[C@@H]21` (stereo partly drawn), the results for the Activity in data set [1] and in data set [2] were -63 mmHg and -67 mmHg, respectively. As to `O=C(N[C@@H]1CCN2CCc3c([nH]c4ccccc34)[C@@H]2C1)c1ccc(Cl)cc1`, the Activity in data set [2] is reported as -3 mmHg.

As for `O=C1c2ccccc2CN1[C@@H]1CCN2CCc3c([nH]c4ccccc34)[C@@H]2C1`, the Activity in data set [2] is 2 mmHg. Consider `c1ccc(N[C@H]2CCN3CCc4c([nH]c5ccccc45)[C@@H]3C2)cc1`, for which the Activity in data set [1] was determined as 5.75 mmHg. Consider `CN(C(=O)c1ccc(Cl)cc1)C1CCN2CCc3c([nH]c4ccccc34)[C@@H]2C1` (stereo partly drawn), for which the Activity in data set [2] is reported as -6 mmHg.

`CN(C(=O)c1cccc(C(F)(F)F)c1)C1CCN2CCc3c([nH]c4ccccc34)[C@@H]2C1` (stereo partly drawn): the Activity in data set [1] is -56 mmHg; in data set [2], -48 mmHg. In addition, the inhibition result in data set [3] and in data set [4] was “Active” each time. With `O=C(Nc1ccccc1)N[C@H]1CCN2CCc3c([nH]c4ccccc34)[C@@H]2C1`, the Activity in data set [1] is -6 mmHg.

For the compound `O=C(N[C@@H]1CCN2CCc3c([nH]c4ccccc34)[C@@H]2C1)c1ccccc1Br`, in data set [2], the Activity was -24 mmHg. In the case of `O=C(N[C@H]1CCN2CCc3c([nH]c4ccccc34)[C@@H]2C1)c1ccccc1Br`, in data set [2], the Activity stood at 18 mmHg. For the compound `CN(C(=O)c1ccccc1)[C@H]1CCN2CCc3c([nH]c4ccccc34)[C@@H]2C1`, the Activity in data set [5] is -17 mmHg. Regarding `CN(Cc1ccccc1)[C@@H]1CCN2CCc3c([nH]c4ccccc34)[C@@H]2C1`, the Activity in data set [2] is -54 mmHg. Still for that read-out and setting: next, `O=C(Nc1ccccc1)N[C@@H]1CCN2CCc3c([nH]c4ccccc34)[C@@H]2C1`: -22 mmHg.

Regarding `CN(C(=O)c1ccccc1Cl)C1CCN2CCc3c([nH]c4ccccc34)[C@@H]2C1` (stereo partly drawn), the Activity in data set [1] is on record as -13 mmHg. Same read-out and setting: next, `c1ccc(NC2CCN3CCc4c([nH]c5ccccc45)[C@@H]3C2)cc1` (stereo partly drawn): -25 mmHg; `O=C(N[C@@H]1CCN2CCc3c([nH]c4ccccc34)[C@@H]2C1)c1ccc(F)cc1`: -24 mmHg. Turning to `O=C(N[C@@H]1CCN2CCc3c([nH]c4ccccc34)[C@@H]2C1)c1ccccc1Cl`, the Activity in data set [2] was -26 mmHg. As to `CN(C(=O)c1ccc(F)cc1)C1CCN2CCc3c([nH]c4ccccc34)[C@@H]2C1` (stereo partly drawn), the Activity in data set [2] is -20 mmHg. On to `O=C(N[C@@H]1CCN2CCc3c([nH]c4ccccc34)[C@@H]2C1)c1ccc2c(c1)OCO2`, for which the Activity in data set [2] is reported as -52 mmHg.

Consider `O=C(c1ccccc1)N(C1CC1)C1CCN2CCc3c([nH]c4ccccc34)[C@@H]2C1` (stereo partly drawn), for which the Activity in data set [2] is -26 mmHg.

In the case of `Cl.O=C(NC1CCN(CCc2c[nH]c3ccccc23)CC1)c1ccccc1` [INDORAMIN HYDROCHLORIDE], in data set [2], the Activity is listed as -79 mmHg. `NC1CCN2CCc3c([nH]c4ccccc34)[C@@H]2C1` (stereo partly drawn): the Activity in data set [1] was -9.5 mmHg. `CCNC1CCN2CCc3c([nH]c4ccccc34)[C@@H]2C1` (stereo partly drawn): in data set [2], the Activity was -4 mmHg.

`COc1cccc(C(=O)N[C@@H]2CCN3CCc4c([nH]c5ccccc45)[C@@H]3C2)c1`: the Activity in data set [2] is -18 mmHg.

As to `CN(C(=O)c1cccc(F)c1)C1CCN2CCc3c([nH]c4ccccc34)[C@@H]2C1` (stereo partly drawn), the Activity was -76 mmHg in data set [1] and -110 mmHg in data set [2]. For `Cc1cccc(C(=O)N[C@H]2CCN3CCc4c([nH]c5ccccc45)[C@@H]3C2)c1`, the Activity in data set [1] is -53 mmHg.

With `Cc1cccc(C(=O)N[C@@H]2CCN3CCc4c([nH]c5ccccc45)[C@@H]3C2)c1`, the Activity in data set [2] is listed as -49 mmHg.

For the compound `CCN(C(=O)c1ccccc1)C1CCN2CCc3c([nH]c4ccccc34)[C@@H]2C1` (stereo partly drawn), the figures for the Activity in data set [1] and in data set [2] were -92 mmHg and -83 mmHg, respectively.

Consider `COc1ccc(C(=O)N[C@@H]2CCN3CCc4c([nH]c5ccccc45)[C@@H]3C2)cc1`, for which the Activity in data set [1] is listed as 10 mmHg. On to `CCCNC1CCN2CCc3c([nH]c4ccccc34)[C@@H]2C1` (stereo partly drawn), for which the Activity in data set [2] is on record as 27 mmHg. With `CN(C(=O)c1cccc(Cl)c1)C1CCN2CCc3c([nH]c4ccccc34)[C@@H]2C1` (stereo partly drawn), the Activity in data set [1] is -54 mmHg; in data set [2] it was -79 mmHg. For the compound `Nc1ccc(C(=O)N[C@@H]2CCN3CCc4c([nH]c5ccccc45)[C@@H]3C2)cc1`, in data set [2], the Activity is -31 mmHg. With `CN(C#N)[C@@H]1CCN2CCc3c([nH]c4ccccc34)[C@@H]2C1`, the results for the Activity in data set [2] and in data set [6] were -51 mmHg and “Toxic”, respectively.

For the compound `Cc1ccc(C(=O)N[C@@H]2CCN3CCc4c([nH]c5ccccc45)[C@@H]3C2)cc1`, in data set [2], the Activity is recorded as -18 mmHg. Still for that read-out and setting: next, `Cc1ccccc1C(=O)N(C)C1CCN2CCc3c([nH]c4ccccc34)[C@@H]2C1` (stereo partly drawn): -44 mmHg; `Cl.O=C(N[C@@H]1CCN2CCc3c([nH]c4ccccc34)[C@@H]2C1)c1ccc([N+](=O)[O-])cc1`: 15 mmHg.

On to `CNC1CCN2CCc3c([nH]c4ccccc34)[C@@H]2C1` (stereo partly drawn), for which the Activity in data set [2] was -18 mmHg. With `COc1cc(C(=O)N[C@@H]2CCN3CCc4c([nH]c5ccccc45)[C@@H]3C2)cc(OC)c1OC`, the Activity in data set [1] is -25 mmHg.

On to `O=C(N[C@@H]1CCN2CCc3c([nH]c4ccccc34)[C@@H]2C1)c1cccc(C(F)(F)F)c1`, for which the Activity in data set [2] was -3 mmHg. On the same count and under the same terms, next, `Cc1ccccc1C(=O)N[C@@H]1CCN2CCc3c([nH]c4ccccc34)[C@@H]2C1`: 13 mmHg; `CCn1c2c(c3ccccc31)CCN1CCC(NC)C[C@@H]21` (stereo partly drawn): -30 mmHg.

With `c1ccc(CCNC2CCN3CCc4c([nH]c5ccccc45)[C@@H]3C2)cc1` (stereo partly drawn), in data set [2], the Activity was -16 mmHg. As for `O=C(N[C@@H]1CCN2CCc3c([nH]c4ccccc34)[C@@H]2C1)c1ccccc1`, the Activity in data set [2] came to 1 mmHg. In the case of `O=C(NC1CCN2CCc3c([nH]c4ccccc34)[C@@H]2C1)c1ccco1` (stereo partly drawn), in data set [2], the Activity is 0 mmHg. Still for that read-out and setting: to `CCCN(C(=O)c1ccccc1)C1CCN2CCc3c([nH]c4ccccc34)[C@@H]2C1` (stereo partly drawn) belongs -16 mmHg.

For `COc1ccc(C(=O)N(C)[C@@H]2CCN3CCc4c([nH]c5ccccc45)[C@@H]3C2)cc1`, the Activity in data set [1] is -72 mmHg; in data set [2], -50 mmHg; in data set [7], -86 mmHg; in data set [8], -53 mmHg. For the same compound, the inhibition result in data set [3] and in data set [4] was “Active” in each case.

As for `CN(C(=O)c1ccccc1)[C@@H]1CCN2CCc3c([nH]c4ccccc34)[C@@H]2C1`, the Activity was -103 mmHg in data set [2], -41 mmHg in data set [7] and -19 mmHg in data set [8]. Moreover, the inhibition result in data set [3] and in data set [4] was “Active” in each case. In the case of `Cc1ccc(C(=O)N[C@H]2CCN3CCc4c([nH]c5ccccc45)[C@@H]3C2)cc1`, the Activity in data set [1] was -32 mmHg. For the compound `c1ccc2c3c([nH]c2c1)[C@@H]1CC(NC2CC2)CCN1CC3` (stereo partly drawn), the Activity in data set [2] was -25 mmHg. Same read-out and setting: to `CC(=O)NC1CCN2CCc3c([nH]c4ccccc34)[C@@H]2C1` (stereo partly drawn) belongs -20 mmHg. In the case of `c1ccc(CNC2CCN3CCc4c([nH]c5ccccc45)[C@@H]3C2)cc1` (stereo partly drawn), the Activity in data set [1] is -8 mmHg; in data set [2], -53 mmHg.
